In ChEMBL document CHEMBL1148345, “Hydrophobic acetal and ketal derivatives of mannopeptimycin-alpha and desmethylhexahydromannopeptimycin-alpha: semisynthetic glycopeptides with potent activity against Gram-positive bacteria” (2004):
≈ marks a conversion by molar mass, not a printed value. One block for each compound: values may come before it.

Tests used:
Assay type in all cases: functional
[1] = tested on: Staphylococcus; assay: In vitro minimum inhibitory concentration against Staphylococcus species; Range is 0.25-1 ug/mL
[2] = tested on: Enterococcus; assay: In vitro minimum inhibitory concentration against Enterococcus species; Range is 0.5-1 ug/mL
[3] = tested on: Staphylococcus aureus; assay: Effective dose of compound against […] Smith (GC 4543) in mice
Outline: (§1)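 Murine protection models against S. aureus Smith (GC 4543) and E. faecalis (GC 6189). Compounds dosed in D5W (5% dextrose in water); vancomycin dosed in saline. Five dosages, five mice per dosage level. ED50 in mg/kg reported as the pooled mean from at least three separate tests.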

[4] = tested on: Streptococcus; assay: In vitro minimum inhibitory concentration against Streptococcus species
[5] = tested on: Enterococcus faecalis; assay: Effective dose of compound against Enterococcus faecalis (GC 6189) in mice; outline: as §1
[6] = tested on: Enterococcus; assay: In vitro minimum inhibitory concentration against Enterococcus species (in vitro); Range is 1-2 ug/mL
[7] = tested on: Staphylococcus; assay: In vitro minimum inhibitory concentration against Staphylococcus species; Range is 0.5-1 ug/mL
[8] = tested on: Enterococcus; assay: In vitro minimum inhibitory concentration against Enterococcus species
[9] = tested on: Staphylococcus; assay: In vitro minimum inhibitory concentration against Staphylococcus species
[10] = tested on: Staphylococcus; assay: In vitro minimum inhibitory concentration against Staphylococcus species; Range is 0.5-2 ug/mL
[11] = tested on: Enterococcus; assay: In vitro minimum inhibitory concentration against Enterococcus species; Range is 2-4 ug/mL
[12] = tested on: Staphylococcus; assay: In vitro minimum inhibitory concentration against Staphylococcus species; Range is 1-2 ug/mL
[13] = tested on: Streptococcus; assay: In vitro minimum inhibitory concentration against Streptococcus species; Range is 0.06-0.12 ug/mL
[14] = tested on: Streptococcus; assay: In vitro minimum inhibitory concentration against Streptococcus species; Range is 0.12-0.5 ug/mL
[15] = tested on: Enterococcus; assay: In vitro minimum inhibitory concentration against Enterococcus species; Range is 0.5-128 ug/mL
[16] = tested on: Enterococcus; assay: In vitro minimum inhibitory concentration against Enterococcus species; Range is 0.5-4 ug/mL
[17] = tested on: Streptococcus; assay: In vitro minimum inhibitory concentration against Streptococcus species; Range is 0.12-0.25 ug/mL
[18] = tested on: Staphylococcus; assay: In vitro minimum inhibitory concentration against Staphylococcus species; Range is 1-4 ug/mL
[19] = tested on: Enterococcus; assay: In vitro minimum inhibitory concentration against Enterococcus species; Range is 4-8 ug/mL
[20] = tested on: Streptococcus; assay: In vitro minimum inhibitory concentration against Streptococcus species; Range is 0.12-1 ug/mL
[21] = tested on: Enterococcus; assay: In vitro minimum inhibitory concentration against Enterococcus species; Range is 1-2 ug/mL
[22] = tested on: Streptococcus; assay: In vitro minimum inhibitory concentration against Streptococcus species; Range is 0.06-0.25 ug/mL
[23] = tested on: Staphylococcus; assay: In vitro minimum inhibitory concentration against Staphylococcus species; Range is 0.06-0.12 ug/mL
[24] = tested on: Enterococcus; assay: In vitro minimum inhibitory concentration against Enterococcus species; Range is 0.12-0.25 ug/mL
[25] = tested on: Enterococcus; assay: In vitro minimum inhibitory concentration against Enterococcus species; Range is 0.5-2 ug/mL

SMILES: C[C@@H](c1ccccc1)C1NC(=O)CNC(=O)[C@H](CO)NC(=O)[C@@H]([C@@H](O)[C@@H]2CN=C(N)N2[C@H]2O[C@H](CO)[C@@H](O)[C@H](O)[C@@H]2O)NC(=O)[C@H]([C@@H](O)[C@@H]2CN=C(N)N2)NC(=O)[C@@H](Cc2ccc(O[C@H]3O[C@H](CO)[C@@H](O[C@H]4O[C@@H]5COC6(O[C@H]5[C@H](O)[C@@H]4O)C4CC5CC(C4)CC6C5)[C@H](O)[C@@H]3O)cc2)NC1=O (stereo not given in full)
MIC [1]: 1 µg/mL (≈ 0.701 µM) | MIC [2]: 1 µg/mL (≈ 0.701 µM) | ED50 [3]: 0.04 mg/kg | MIC [4]: ≤ 0.06 µg/mL | ED50 [5]: 1.8 mg/kg

SMILES: NC1=NC[C@@H]([C@H](O)[C@@H]2NC(=O)[C@@H](Cc3ccc(O[C@H]4O[C@H](CO)[C@@H](O[C@H]5O[C@@H]6COC(c7ccccc7)O[C@H]6[C@H](O)[C@@H]5O)[C@H](O)[C@@H]4O)cc3)NC(=O)C(CC3CCCCC3)NC(=O)CNC(=O)[C@H](CO)NC(=O)[C@@H]([C@@H](O)[C@@H]3CN=C(N)N3[C@H]3O[C@H](CO)[C@@H](O)[C@H](O)[C@@H]3O)NC2=O)N1 (stereo not given in full)
MIC [4]: ≤ 0.12 µg/mL | MIC [10]: 2 µg/mL (≈ 1.45 µM) | MIC [11]: 4 µg/mL (≈ 2.91 µM)

SMILES: CN[C@H](CC(C)C)C(=O)N[C@H]1C(=O)N[C@@H](CC(N)=O)C(=O)N[C@H]2C(=O)N[C@H]3C(=O)N[C@H](C(=O)N[C@H](C(=O)O)c4cc(O)cc(O)c4-c4cc3ccc4O)[C@H](O)c3ccc(c(Cl)c3)Oc3cc2cc(c3O[C@@H]2O[C@H](CO)[C@@H](O)[C@H](O)[C@H]2O[C@H]2C[C@](C)(N)[C@H](O)[C@H](C)O2)Oc2ccc(cc2Cl)[C@H]1O [VANCOMYCIN]
MIC [14]: ≤ 0.5 µg/mL | ED50 [3]: 1 mg/kg | MIC [10]: < 2 µg/mL | ED50 [5]: > 32 mg/kg | MIC [15]: 128 µg/mL (≈ 88.3 µM)

SMILES: NC1=NC[C@@H]([C@H](O)[C@@H]2NC(=O)[C@@H](Cc3ccc(O[C@H]4O[C@H](CO)[C@@H](O[C@H]5O[C@@H]6COC(Cc7ccccc7)O[C@H]6[C@H](O)[C@@H]5O)[C@H](O)[C@@H]4O)cc3)NC(=O)C(CC3CCCCC3)NC(=O)CNC(=O)[C@H](CO)NC(=O)[C@@H]([C@@H](O)[C@@H]3CN=C(N)N3[C@H]3O[C@H](CO)[C@@H](O)[C@H](O)[C@@H]3O)NC2=O)N1 (stereo not given in full)
MIC [12]: 2 µg/mL (≈ 1.44 µM) | MIC [16]: 4 µg/mL (≈ 2.88 µM) | MIC [13]: ≤ 0.12 µg/mL

SMILES: NC1=NC[C@@H]([C@H](O)[C@@H]2NC(=O)[C@@H](Cc3ccc(O[C@H]4O[C@H](CO)[C@@H](O[C@H]5O[C@@H]6COC7(O[C@H]6[C@H](O)[C@@H]5O)C5CC6CC(C5)CC7C6)[C@H](O)[C@@H]4O)cc3)NC(=O)C(CC3CCCCC3)NC(=O)CNC(=O)[C@H](CO)NC(=O)[C@@H]([C@@H](O)[C@@H]3CN=C(N)N3[C@H]3O[C@H](CO)[C@@H](O)[C@H](O)[C@@H]3O)NC2=O)N1 (stereo not given in full)
MIC [1]: 1 µg/mL (≈ 0.704 µM) | MIC [23]: ≤ 0.12 µg/mL | ED50 [3]: 0.08 mg/kg | MIC [24]: 0.25 µg/mL (≈ 0.176 µM) | MIC [4]: ≤ 0.06 µg/mL | MIC [25]: 2 µg/mL (≈ 1.41 µM) | ED50 [5]: 0.39 mg/kg | MIC [13]: ≤ 0.12 µg/mL

SMILES: C[C@@H](c1ccccc1)C1NC(=O)CNC(=O)[C@H](CO)NC(=O)[C@@H]([C@@H](O)[C@@H]2CN=C(N)N2[C@H]2O[C@H](CO)[C@@H](O)[C@H](O)[C@@H]2O)NC(=O)[C@H]([C@@H](O)[C@@H]2CN=C(N)N2)NC(=O)[C@@H](Cc2ccc(O[C@H]3O[C@H](CO)[C@@H](O[C@H]4O[C@@H]5COC6(O[C@H]5[C@H](O)[C@@H]4O)C4CCCC6CCC4)[C@H](O)[C@@H]3O)cc2)NC1=O (stereo not given in full)
MIC [18]: 4 µg/mL (≈ 2.83 µM) | MIC [19]: 8 µg/mL (≈ 5.65 µM) | MIC [4]: ≤ 0.06 µg/mL

The next lines start with results.

MIC [6]: 2 µg/mL (≈ 1.45 µM) | MIC [4]: ≤ 0.5 µg/mL | MIC [7]: ≤ 1 µg/mL
SMILES: CCCCCC1OC[C@H]2O[C@H](O[C@H]3[C@H](O)[C@H](O)[C@@H](Oc4ccc(C[C@H]5NC(=O)C([C@@H](C)c6ccccc6)NC(=O)CNC(=O)[C@H](CO)NC(=O)[C@@H]([C@@H](O)[C@@H]6CN=C(N)N6[C@H]6O[C@H](CO)[C@@H](O)[C@H](O)[C@@H]6O)NC(=O)[C@H]([C@@H](O)[C@@H]6CN=C(N)N6)NC5=O)cc4)O[C@@H]3CO)[C@@H](O)[C@@H](O)[C@@H]2O1 (stereo not given in full)

MIC [8]: > 128 µg/mL | MIC [9]: 128 µg/mL (≈ 98.8 µM) | MIC [4]: > 32 µg/mL
SMILES: C[C@@H](c1ccccc1)C1NC(=O)CNC(=O)[C@H](CO)NC(=O)[C@@H]([C@@H](O)[C@@H]2CN=C(N)N2[C@H]2O[C@H](CO)[C@@H](O)[C@H](O)[C@@H]2O)NC(=O)[C@H]([C@@H](O)[C@@H]2CN=C(N)N2)NC(=O)[C@@H](Cc2ccc(O[C@H]3O[C@H](CO)[C@@H](O[C@H]4O[C@H](CO)[C@@H](O)[C@H](O)[C@@H]4O)[C@H](O)[C@@H]3O)cc2)NC1=O (stereo not given in full)
ED50 [3]: 20 mg/kg

MIC [12]: 2 µg/mL (≈ 1.43 µM) | MIC [11]: 4 µg/mL (≈ 2.85 µM) | MIC [13]: ≤ 0.12 µg/mL
SMILES: C[C@@H](c1ccccc1)C1NC(=O)CNC(=O)[C@H](CO)NC(=O)[C@@H]([C@@H](O)[C@@H]2CN=C(N)N2[C@H]2O[C@H](CO)[C@@H](O)[C@H](O)[C@@H]2O)NC(=O)[C@H]([C@@H](O)[C@@H]2CN=C(N)N2)NC(=O)[C@@H](Cc2ccc(O[C@H]3O[C@H](CO)[C@@H](O[C@H]4O[C@@H]5COC(CC6CCCCC6)O[C@H]5[C@H](O)[C@@H]4O)[C@H](O)[C@@H]3O)cc2)NC1=O (stereo not given in full)

MIC [17]: ≤ 0.25 µg/mL | MIC [10]: 2 µg/mL (≈ 1.45 µM) | MIC [11]: 4 µg/mL (≈ 2.89 µM)
SMILES: C[C@@H](c1ccccc1)C1NC(=O)CNC(=O)[C@H](CO)NC(=O)[C@@H]([C@@H](O)[C@@H]2CN=C(N)N2[C@H]2O[C@H](CO)[C@@H](O)[C@H](O)[C@@H]2O)NC(=O)[C@H]([C@@H](O)[C@@H]2CN=C(N)N2)NC(=O)[C@@H](Cc2ccc(O[C@H]3O[C@H](CO)[C@@H](O[C@H]4O[C@@H]5COC(c6ccccc6)O[C@H]5[C@H](O)[C@@H]4O)[C@H](O)[C@@H]3O)cc2)NC1=O (stereo not given in full)
ED50 [3]: 0.19 mg/kg | ED50 [5]: 0.39 mg/kg

MIC [18]: 4 µg/mL (≈ 2.91 µM) | MIC [19]: 8 µg/mL (≈ 5.82 µM) | MIC [20]: 1 µg/mL (≈ 0.727 µM)
SMILES: C[C@@H](c1ccccc1)C1NC(=O)CNC(=O)[C@H](CO)NC(=O)[C@@H]([C@@H](O)[C@@H]2CN=C(N)N2[C@H]2O[C@H](CO)[C@@H](O)[C@H](O)[C@@H]2O)NC(=O)[C@H]([C@@H](O)[C@@H]2CN=C(N)N2)NC(=O)[C@@H](Cc2ccc(O[C@H]3O[C@H](CO)[C@@H](O[C@H]4O[C@@H]5COC6(CCCCC6)O[C@H]5[C@H](O)[C@@H]4O)[C@H](O)[C@@H]3O)cc2)NC1=O (stereo not given in full)

MIC [21]: 2 µg/mL (≈ 1.43 µM) | MIC [9]: 2 µg/mL (≈ 1.43 µM) | MIC [22]: ≤ 0.25 µg/mL
SMILES: C[C@@H](c1ccccc1)C1NC(=O)CNC(=O)[C@H](CO)NC(=O)[C@@H]([C@@H](O)[C@@H]2CN=C(N)N2[C@H]2O[C@H](CO)[C@@H](O)[C@H](O)[C@@H]2O)NC(=O)[C@H]([C@@H](O)[C@@H]2CN=C(N)N2)NC(=O)[C@@H](Cc2ccc(O[C@H]3O[C@H](CO)[C@@H](O[C@H]4O[C@@H]5COC(Cc6ccccc6)O[C@H]5[C@H](O)[C@@H]4O)[C@H](O)[C@@H]3O)cc2)NC1=O (stereo not given in full)
ED50 [3]: 0.23 mg/kg | ED50 [5]: 1.04 mg/kg

MIC [9]: 1 µg/mL (≈ 0.72 µM) | MIC [4]: ≤ 0.12 µg/mL | MIC [25]: 2 µg/mL (≈ 1.44 µM)
SMILES: C[C@@H](c1ccccc1)C1NC(=O)CNC(=O)[C@H](CO)NC(=O)[C@@H]([C@@H](O)[C@@H]2CN=C(N)N2[C@H]2O[C@H](CO)[C@@H](O)[C@H](O)[C@@H]2O)NC(=O)[C@H]([C@@H](O)[C@@H]2CN=C(N)N2)NC(=O)[C@@H](Cc2ccc(O[C@H]3O[C@H](CO)[C@@H](O[C@H]4O[C@@H]5COC(C6CCCCC6)O[C@H]5[C@H](O)[C@@H]4O)[C@H](O)[C@@H]3O)cc2)NC1=O (stereo not given in full)
ED50 [3]: 0.07 mg/kg | ED50 [5]: 0.19 mg/kg
